Measured values as given in ChEMBL document CHEMBL4041479, “Piperlongumine (piplartine) and analogues: Antiproliferative microtubule-destabilising agents” (Eur J Med Chem, 2017).
Calls of active or inactive are those of the source. The rule behind the calls is not given here.

How the values were obtained:
MCF7 [1] = assay: Antiproliferative activity in human MCF7 cells assessed as cell viability after 48 hrs by alamarBlue assay; type: functional, cell-based; settings: MCF7, 48 h
Method in brief: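 Cells were seeded at 2.5×10^4 cells/mL and treated after 24 h with vehicle (0.1% v/v ethanol) or a dose range (0.1–20 μM) for 48 h at 37 °C in 5% CO2. Media-only blanks were subtracted, and viability is given as % of vehicle. Sextuplicate wells, three independent experiments.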

MCF-10A [2] = assay: Cytotoxicity in human MCF10A cells at 1 uM after 24 to 48 hrs by alamarBlue assay; type: cell-based
MCF-10A [3] = assay: Cytotoxicity in human MCF10A cells at 5 uM at 24 hrs by alamarBlue assay; type: cell-based
MCF-10A [4] = assay: Cytotoxicity in human MCF10A cells at 5 uM at 48 hrs by alamarBlue assay; type: cell-based
MCF7 [5] = assay: Induction of reactive oxygen species generation in human MCF7 cells assessed as decrease in cell viability at 5 to 20 uM in presence of N-acetyl cysteine after 48 hrs by alamarBlue assay; type: functional, cell-based
Method in brief: (§1)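 MCF-7 cells were seeded at 2.5×10^4 cells/mL and left to adhere. They were pre-treated 1 h with N-acetyl cysteine (1 mM) or Trolox (100 μM), then exposed to test agents for 48 h. Viability was measured by alamarBlue fluorescence as % of ethanol vehicle control. Mean of three independent experiments.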

MCF7 [6] = assay: Induction of reactive oxygen species generation in human MCF7 cells assessed as decrease in cell viability at 5 to 20 uM in presence of trolox after 48 hrs by alamarBlue assay; type: functional, cell-based; method in brief: as §1
Homo sapiens [7] = organism: Homo sapiens; assay: Disruption of microtubule network in human MCF7 cells at 100 nM after 16 hrs by immunofluorescence analysis; type: cell-based
Method in brief: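 MCF-7 cells were seeded at 1×10^5 cells/mL on chamber slides and treated for 16 h (vehicle 1% ethanol). Cells were fixed 20 min in 4% paraformaldehyde, permeabilised in 0.5% Triton X-100 and blocked in 5% BSA/PBST. Staining used anti-α-tubulin–FITC (DM1A) for 2 h at rt, then Alexa Fluor 488 for 1 h, with DAPI counterstain. Imaging was by confocal microscopy; three independent experiments.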

Homo sapiens [8] = organism: Homo sapiens; assay: Binding affinity to colchicine-binding site of beta tubulin in human MCF7 cells assessed as inhibition of formation of protein-N,N'-Ethylene-bis(iodoacetamide) adduct at 10 uM after 2 hrs by Western blot method; type: cell-based
Method in brief: (§2)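 MCF-7 or HT-29 cells were exposed to test agent or ethanol vehicle (0.1% v/v) for 2 h, with MCF-7 seeded at 1×10^6 cells/well overnight beforehand. Selected samples then received N,N'-ethylene-bis(iodoacetamide) for a further 1.5 h. Cells were washed in cold PBS, lysed in Laemmli buffer and run on SDS-PAGE. Three independent experiments.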

Homo sapiens [9] = organism: Homo sapiens; assay: Binding affinity to colchicine-binding site of beta tubulin in human HT-29 cells assessed as inhibition of formation of protein-N,N'-Ethylene-bis(iodoacetamide) adduct at 10 uM after 2 hrs by Western blot method; type: cell-based; method in brief: as §2
MCF7 [10] = assay: Induction of reactive oxygen species generation in human MCF7 cells assessed as decrease in cell viability at 0.1 to 10 uM in presence of N-acetyl cysteine after 48 hrs by alamarBlue assay; type: functional, cell-based; method in brief: as §1
MCF7 [11] = assay: Induction of reactive oxygen species generation in human MCF7 cells assessed as decrease in cell viability at 100 nM in presence of N-acetyl cysteine after 48 hrs by alamarBlue assay; type: functional, cell-based; method in brief: as §1
MCF7 [12] = assay: Induction of reactive oxygen species generation in human MCF7 cells assessed as decrease in cell viability at 10 uM in presence of N-acetyl cysteine after 48 hrs by alamarBlue assay; type: functional, cell-based; method in brief: as §1
Homo sapiens [13] = organism: Homo sapiens; assay: Induction of tubulin depolymerization in human MCF7 cells at 1 uM after 4 hrs by Western blot method; type: cell-based
Method in brief: (§3)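 MCF-7 (1×10^6/well) or Jurkat cells were treated for 4 h with 1–20 μM or 0.1% ethanol. Cells were lysed in microtubule-preserving buffer (0.1 M PIPES pH 6.9, 2 M glycerol, 5 mM MgCl2, 2 mM EGTA, 0.5% Triton X-100, 4 μM paclitaxel) and centrifuged at 20,000g for 45 min. Soluble (supernatant) and polymer (pellet) fractions, 30 μg protein each, were immunoblotted for α-tubulin with a GAPDH loading control. Three experiments.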

Homo sapiens [14] = organism: Homo sapiens; assay: Induction of tubulin depolymerization in human Jurkat cells at 1 uM after 4 hrs by Western blot method; type: cell-based; method in brief: as §3

COc1cc(OC)c(OC)cc1/C=C/C(=O)N1CCC=CC1=O
IC50 (MCF7 [1]): 3.4 µM
Activity (MCF-10A [2]): Non-Toxic
Activity (MCF-10A [3]): > 90%
Activity (MCF-10A [4]): > 80%
Activity (MCF7 [5]): inactive
Activity (MCF7 [6]): inactive

COc1ccc(/C=C\c2cc(OC)c(OC)c(OC)c2)cc1O
Activity (Homo sapiens [7]): Active
inhibition (Homo sapiens [8]): Active
inhibition (Homo sapiens [9]): Active
Activity (MCF7 [10]): inactive
Activity (MCF7 [11]): inactive

COc1ccc(/C=C(\C)C(=O)c2cc(OC)c(OC)c(OC)c2)cc1O
Activity (MCF7 [12]): inactive

COC(=O)Nc1nc2cc(C(=O)c3cccs3)ccc2[nH]1
Activity (Homo sapiens [13]): Active
Activity (Homo sapiens [14]): Active

CC(=O)O[C@H]1C(=O)[C@@]2(C)[C@H]([C@H](OC(=O)c3ccccc3)[C@]3(O)C[C@H](OC(=O)[C@H](O)[C@@H](NC(=O)c4ccccc4)c4ccccc4)C(C)=C1C3(C)C)[C@]1(OC(C)=O)CO[C@@H]1C[C@@H]2O
Activity (Homo sapiens [13]): inactive
Activity (Homo sapiens [14]): inactive

COc1cccc(/C=C/C(=O)N2CCC=CC2=O)c1
IC50 (MCF7 [1]): 7.5 µM
Activity (MCF-10A [2]): Non-Toxic
Activity (MCF-10A [3]): > 90%
Activity (MCF-10A [4]): > 80%
